Measurements of several laboratories.
Lines come from different studies, so protocols differ.
Target: Prostaglandin G/H synthase 2 (PTGS2, Homo sapiens, UniProt P35354)
Observed: enzyme activity
Mode: inhibitor
One construct used (P35354 18-604): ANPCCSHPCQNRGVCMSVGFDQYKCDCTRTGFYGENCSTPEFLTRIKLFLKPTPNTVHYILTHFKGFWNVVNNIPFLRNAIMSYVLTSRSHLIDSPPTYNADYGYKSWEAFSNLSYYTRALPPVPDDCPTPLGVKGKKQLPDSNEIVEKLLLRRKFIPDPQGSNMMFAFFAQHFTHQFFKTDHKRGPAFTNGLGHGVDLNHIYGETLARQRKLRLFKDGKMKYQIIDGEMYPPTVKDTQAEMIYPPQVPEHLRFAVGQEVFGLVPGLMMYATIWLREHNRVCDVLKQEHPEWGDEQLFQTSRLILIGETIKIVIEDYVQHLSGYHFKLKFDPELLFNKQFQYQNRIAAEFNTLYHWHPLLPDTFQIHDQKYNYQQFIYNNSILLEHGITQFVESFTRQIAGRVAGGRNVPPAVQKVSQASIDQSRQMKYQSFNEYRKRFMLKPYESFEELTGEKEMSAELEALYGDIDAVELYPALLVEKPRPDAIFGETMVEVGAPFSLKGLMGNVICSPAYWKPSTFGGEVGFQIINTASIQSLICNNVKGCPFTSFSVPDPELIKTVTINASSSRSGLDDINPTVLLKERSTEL

| Structure (SMILES) | test | IC50 [nM] |
| --- | --- | --- |
| O=c1cc(-c2ccc(O)c(O)c2)oc2cc(O)cc(O)c12 |  | 2270 |
| O=C1Nc2ccccc2/C1=C/c1cn(-c2nc(N3CCCC3)nc(N3CCOCC3)n2)c2ccccc12 |  | 8000 |
| NS(=O)(=O)c1ccc(-c2ncc(Cl)cc2-c2nc3ccccc3s2)cc1 | absorbance | 210 |
| CC1=NN(c2cccc(Cl)c2)C(=O)/C1=C\c1cn(-c2nc(Cl)nc(N3CCOCC3)n2)c2ccccc12 |  | 100 |
| O=c1oc2c(O)c(O)cc3c(=O)oc4c(O)c(O)cc1c4c23 |  | 4620 |
| CC(C)Cc1ccc(-c2nn(-c3ccc(S(C)(=O)=O)cc3)cc2/C=N/N=c2\[nH]c(-c3ccc(Br)cc3)cs2)cc1 |  | 3010 |
| COc1ccc(Nc2c(-c3ccc(S(C)(=O)=O)cc3)nc3c(C)cccn23)cc1 |  | 80 |
| CC1=NN(c2cccc(Cl)c2)C(=O)/C1=C\c1cn(-c2nc(N3CCCCC3)nc(N3CCOCC3)n2)c2ccccc12 |  | 50 |
| Cc1cccn2c(Nc3ccccc3)c(-c3ccc(S(C)(=O)=O)cc3)nc12 |  | 80 |
| O=C(O)c1cc(O)c(O)c(O)c1 |  | 8140 |
| Cc1ccc(Nc2c(-c3ccc(S(C)(=O)=O)cc3)nc3ccccn23)cc1 |  | 100 |
| O=C1/C(=C\c2cn(-c3nc(N4CCCCC4)nc(N4CCOCC4)n3)c3ccccc23)c2ccccc2N1c1c(Cl)cccc1Cl |  | 1000 |
| CCn1c(-c2nc3ccc(C(=O)N4CCCC(N)C4)cc3n2C)cc2ccccc21 (stereo not drawn) |  | > 100000 |
| Cc1ccc(Nc2c(-c3ccc(S(C)(=O)=O)cc3)nc3cc(C)ccn23)cc1 |  | 70 |
| COC(=O)c1ccc(O)cc1 | absorbance | 97900 |
| O=Cc1cn(-c2nc(N3CCCCC3)nc(N3CCCCC3)n2)c2ccccc12 |  | 7000 |
| Cc1ccc(-c2nc3ccccc3s2)c(-c2ccc(S(N)(=O)=O)cc2)c1 | absorbance | 250 |

| Structure (SMILES) | test | IC50 [nM] |
| --- | --- | --- |
| COC(=O)c1cc(O)c(O)c(O)c1 |  | 17900 |
| CS(=O)(=O)c1ccc(-n2cc(/C=N/N=c3\[nH]c(-c4ccc(Br)cc4)cs3)c(-c3ccc(Br)cc3)n2)cc1 |  | 5820 |
| Cc1cccc2nc(-c3ccc(S(C)(=O)=O)cc3)c(Nc3ccccc3)n12 |  | 70 |
| CC(=O)c1ccc(/N=N/c2cc(/C=C/C(=O)O)ccc2O)cc1 |  | > 100000 |
| NS(=O)(=O)c1ccc(-c2ncccc2-c2nc3ccccc3s2)cc1 | absorbance | 690 |
| CC(C)Cc1ccc(-c2nn(-c3ccc(S(C)(=O)=O)cc3)cc2/C=N\N=C2/NC(=O)CS2)cc1 |  | 756 |
| O=Cc1cn(-c2nc(N3CCCCC3)nc(N3CCOCC3)n2)c2ccccc12 |  | 700 |
| CS(=O)(=O)c1ccc(-n2cc(/C=N/N=c3\[nH]c(-c4ccc([N+](=O)[O-])cc4)cs3)c(-c3ccc([N+](=O)[O-])cc3)n2)cc1 |  | 15500 |
| CS(=O)(=O)c1ccc(-c2nc3ccccn3c2Nc2ccc(Cl)cc2)cc1 |  | 70 |
| O=C(O)/C=C/c1ccc(O)cc1 |  | > 100000 |
| COc1ccc(-c2nn(-c3ccc(S(C)(=O)=O)cc3)cc2C=N/N=c2\[nH]c(-c3ccc([N+](=O)[O-])cc3)cs2)cc1 |  | 8830 |
| O=Cc1cn(-c2nc(Cl)nc(N3CCOCC3)n2)c2ccccc12 |  | 10000 |
| COc1ccc(Nc2c(-c3ccc(S(C)(=O)=O)cc3)nc3cc(C)ccn23)cc1 |  | 100 |
| CC1=NN(c2cccc(Cl)c2)C(=O)/C1=C\c1cn(-c2nc(N3CCCCC3)nc(N3CCCCC3)n2)c2ccccc12 |  | 100 |
| Cc1ccc(Nc2c(-c3ccc(S(C)(=O)=O)cc3)nc3c(C)cccn23)cc1 |  | 70 |
| C=C[C@@]1(C)C=C2CC[C@@H]3[C@](C)(CCC[C@@]3(C)C(=O)O)[C@H]2CC1 | absorbance | 18500 |
